Assay results: ChEMBL document CHEMBL4270633, “Discovery of novel vinyl sulfone derivatives as anti-tumor agents with microtubule polymerization inhibitory and vascular disrupting activities” (Eur J Med Chem, 2018)
The source made the active and inactive calls. The rule behind the calls is not given here.

How the values were obtained:
K562 [1] = experiment: Induction of apoptosis in human K562 cells after 48 hrs by Annexin V-FITC/propidium iodide staining based flow cytometry; format: functional, cell-based
Method in brief: (§1)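 K562 cells treated 48 h at 0, 0.05, 0.1, 0.2 µM or 0, 0.005, 0.010, 0.020 µM. Washed in PBS, resuspended in Annexin V binding buffer and stained 15 min in the dark. Early plus late apoptotic fractions quantified by flow-cytometric quadrant analysis.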

K562 [2] = experiment: Antiproliferative activity against human K562 cells after 72 hrs by MTT assay; format: functional, cell-based; conditions: K562, 72 h
Method in brief: (§2)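 Cells seeded and held 24 h at 37 °C, 5% CO2, then exposed to a concentration series in medium with 0.1% DMSO for 72 h. MTT (5 mg/mL in PBS) added for 4 h and OD read at 490 nm. IC50 taken from dose-response curves; mean ± SD of at least three independent experiments.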

K562 [3] = experiment: Induction of apoptosis in human K562 cells at 0.02 uM after 48 hrs by Annexin V-FITC/propidium iodide staining based flow cytometry (reference value: 1.46%); format: functional; method in brief: as §1
HUVEC = experiment: Antivascular activity against HUVEC assessed as reduction in wound closure after 24 hrs by phase contrast microscopic method; format: functional, cell-based; conditions: Homo sapiens
Method in brief: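 Scratch wounds made with a sterile 200 µL pipette tip, then treated at 0.05, 0.10, 0.20 µM or 0.005, 0.010, 0.020 µM. Phase-contrast images taken at 0 h and 24 h after treatment.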

K562 [4] = experiment: Cell cycle arrest in human K562 cells assessed as accumulation at G1 phase at 0.005 uM after 48 hrs by propidium iodide staining based flow cytometry (reference value: 41.08%); format: functional
K562 [5] = experiment: Disruption of microtubule network in human K562 cells at 0.005 to 0.02 uM after 24 hrs by DAPI staining based immunofluorescent microscopic method; format: cell-based
Method in brief: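 K562 cells exposed for 24 h to 0.1% DMSO vehicle or to 0.05, 0.10, 0.20 µM or 0.005, 0.010, 0.020 µM. Fixed in 4% paraformaldehyde, blocked with goat serum 20 min at room temperature, then anti-α-tubulin antibody 2 h at 37 °C. Fluorescent antibody staining, DAPI nuclear counterstain, fluorescence microscopy.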

H22 [6] = experiment: Antitumor activity against mouse H22 cells implanted in ICR mouse assessed as tumor growth inhibition at 30 mg/kg, iv administered once daily for 21 consecutive days relative to control; format: functional; conditions: read-out: TGI
Method in brief: (§3)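 Male ICR mice, five weeks old, inoculated s.c. in the right flank with 1 × 10^6 H22 cells. After one day, randomized into groups of six. Given i.v. 15 or 30 mg/kg daily for 21 days in 10% DMF/2% Tween 80/88% saline, or 8 mg/kg every 2 days; vehicle control given i.v. Tumors excised and weighed; inhibition (%) = (1 − treated/control mean tumor weight) × 100.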

K562 [7] = experiment: Cell cycle arrest in human K562 cells assessed as accumulation at S phase at 0.02 uM after 48 hrs by propidium iodide staining based flow cytometry (reference value: 49.41%); format: functional
K562 [8] = experiment: Induction of apoptosis in human K562 cells at 0.01 uM after 48 hrs by Annexin V-FITC/propidium iodide staining based flow cytometry (reference value: 1.46%)
K562 [9] = experiment: Cell cycle arrest in human K562 cells assessed as accumulation at G1 phase at 0.02 uM after 48 hrs by propidium iodide staining based flow cytometry (reference value: 41.08%); format: functional
H22 [10] = experiment: Antitumor activity against mouse H22 cells implanted in ICR mouse assessed as tumor growth inhibition at 15 mg/kg, iv administered once daily for 21 consecutive days relative to control; format: functional; conditions: read-out: TGI; method in brief: as §3
K562 [11] = experiment: Cell cycle arrest in human K562 cells assessed as accumulation at G2 phase at 0.02 uM after 48 hrs by propidium iodide staining based flow cytometry (reference value: 9.51%); format: functional
K562 [12] = experiment: Cell cycle arrest in human K562 cells assessed as accumulation at G2 phase at 0.005 uM after 48 hrs by propidium iodide staining based flow cytometry (reference value: 9.51%); format: functional
K562 [13] = experiment: Cell cycle arrest in human K562 cells assessed as accumulation at S phase at 0.01 uM after 48 hrs by propidium iodide staining based flow cytometry (reference value: 49.41%); format: functional
HepG2 = experiment: Antiproliferative activity against human HepG2 cells after 72 hrs by MTT assay; format: functional, cell-based; conditions: HepG2, 72 h; method in brief: as §2
K562 [14] = experiment: Cell cycle arrest in human K562 cells assessed as accumulation at S phase at 0.005 uM after 48 hrs by propidium iodide staining based flow cytometry (reference value: 49.41%); format: functional
K562 [15] = experiment: Cell cycle arrest in human K562 cells assessed as accumulation at G2 phase at 0.01 uM after 48 hrs by propidium iodide staining based flow cytometry (reference value: 9.51%); format: functional
[16] = Inhibition of porcine brain tubulin polymerization after 30 mins by spectrophotometric method; set-up: species or system Sus scrofa
Method in brief: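 Purified tubulin (2 mg/mL) in PEM buffer (80 mM PIPES pH 6.9, 0.5 mM EGTA, 2 mM MgCl2, 15% glycerol), preincubated on ice with compound or DMSO vehicle, then GTP added. Absorbance at 340 nm followed at 37 °C for 30 min. IC50 derived from area under the polymerization curve.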

A549 = experiment: Antiproliferative activity against human A549 cells after 72 hrs by MTT assay; format: functional, cell-based; conditions: A549, 72 h; method in brief: as §2
K562 [17] = experiment: Induction of apoptosis in human K562 cells at 0.005 uM after 48 hrs by Annexin V-FITC/propidium iodide staining based flow cytometry (reference value: 1.46%); format: functional; method in brief: as §1
K562 [18] = experiment: Cell cycle arrest in human K562 cells assessed as accumulation at G1 phase at 0.01 uM after 48 hrs by propidium iodide staining based flow cytometry (reference value: 41.08%); format: functional
K562 [19] = experiment: Antiproliferative activity against human K562 cells at 1 uM after 72 hrs by MTT assay; format: functional, cell-based

COc1ccc(/C=C\c2cc(OC)c(OC)c(OC)c2)cc1O [COMBRETASTATIN A4]
Activity (K562 [1]): Dose-dependent effect
IC50 (K562 [2]): 21 nM
Activity (K562 [3]): 63.05%
Activity (HUVEC): Dose-dependent effect
Activity (K562 [4]): 46.14%
Activity (K562 [5]): Active
inhibition in vivo at 30 mg/kg (H22 [6]): 56.7%
Activity (K562 [7]): 18.54%
Activity (K562 [8]): 53.05%
Activity (K562 [9]): 56.51%
inhibition in vivo at 15 mg/kg (H22 [10]): 45%
Activity (K562 [11]): 24.95%
Activity (K562 [12]): 13.84%
Activity (K562 [13]): 16.25%
IC50 (HepG2): 12 nM
Activity (K562 [14]): 40.02%
Activity (K562 [15]): 22.59%
IC50 [16]: 2170 nM
IC50 (A549): 37 nM
Activity (K562 [17]): 25.28%
Activity (K562 [18]): 61.16%
Activity (K562 [19]): Active
